Results reported in ChEMBL document CHEMBL4007426, “Phosphinophosphonates and Their Tris-pivaloyloxymethyl Prodrugs Reveal a Negatively Cooperative Butyrophilin Activation Mechanism” (J Med Chem, 2017).
Activity calls are given as the source filed them. The calls are words filed in the database; no cut-off is given here.

Legend:
[1] = Toxicity in human Vgamma9/Vdelta2 T cells treated for 72 hrs measured on day 11 post last treatment by flow cytometry; type: cell-based, Vgamma9/Vdelta2 T cell
In short: (§1)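 Human peripheral blood mononuclear cells were treated with compound for 72 h, cultured to day 11, and Vγ9Vδ2 (CD3+/γδ TCR+) cells were assessed by flow cytometry over a dose-response range. Interleukin 2 and untreated controls were included. Runs were done at least three independent times using cells from at least 2 donors.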

K562 = assay: Antiproliferative activity against human K562 cells after 72 hrs by fluorescence spectroscopy; type: cell-based; details: K562, 72 h
In short: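 K562 cells at 1 × 10^4 cells/100 μL exposed to compounds for 72 h. Fluorescent viability reagent added for the final 2 h, then fluorescence read. Viability expressed as percent of untreated cells after subtracting a media-only blank.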

[2] = biological target: Butyrophilin subfamily 3 member A1 (Homo sapiens) (UniProt O00481); assay: Inhibition of HMBPP binding to recombinant C-terminal His-tagged BTN3A1 intracellular domain (unknown origin) expressed in BL21(DE) by isothermal titration calorimetry
[3] = biological target: Butyrophilin subfamily 3 member A1 (Homo sapiens) (UniProt O00481); assay: Inhibition of HMBPP binding to recombinant C-terminal His-tagged BTN3A1 intracellular domain (unknown origin) expressed in BL21(DE) assessed as change in entropy of HMBPP binding at 100-fold molar excess of compound by isothermal titration calorimetry (reference value: 19 kJ/mol); type: cell-based
[4] = biological target: Butyrophilin subfamily 3 member A1 (Homo sapiens) (UniProt O00481); assay: Inhibition of HMBPP binding to recombinant C-terminal His-tagged BTN3A1 intracellular domain (unknown origin) expressed in BL21(DE) assessed as change in entropy of HMBPP binding at 10-fold higher dose of compound by isothermal titration calorimetry (reference value: 19 kJ/mol); type: cell-based
[5] = biological target: Butyrophilin subfamily 3 member A1 (Homo sapiens) (UniProt O00481); assay: Activation of BTN3A1 in human Vgamma9Vdelta2 T cells assessed as induction of interleukin 2 stimulated cell proliferation by measuring increase in gammadelta T cell receptor positive cells at 0.1 uM treated for 72 hrs measured on day 11 post last treatment by flow cytometry
In short: (§2)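 Human peripheral blood mononuclear cells exposed to compound for 72 h together with interleukin 2, then grown for 11 days. CD3+/γδ TCR+ cells were scored by flow cytometry. […] Negative controls were cells with or without interleukin 2 and no compound. Bars show mean and SD, n=3, with ANOVA and Tukey post-hoc test.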

[6] = biological target: Butyrophilin subfamily 3 member A1 (Homo sapiens) (UniProt O00481); assay: Activation of BTN3A1 in human Vgamma9Vdelta2 T cells assessed as induction of interleukin 2 stimulated cell proliferation by measuring increase in CD3 positive cells at 0.1 uM treated for 72 hrs measured on day 11 post last treatment by flow cytometry; type: cell-based; in short: as §2
[7] = Selectivity index, ratio of IC50 for human Vgamma9Vdelta2 T cells to EC50 for BTN3A1 in human Vgamma9Vdelta2 T cells; type: functional
[8] = biological target: Butyrophilin subfamily 3 member A1 (Homo sapiens) (UniProt O00481); assay: Potency index, ratio of HMBPP EC50 to compound EC50 for BTN3A1 in human Vgamma9Vdelta2 T cells
[9] = Safety index, ratio of HMBPP IC50 to compound IC50 for human K562 cells; type: ADME, cell-based; details: read-out: Ratio IC50
In short: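 Direct K562 toxicity: 1 × 10^4 cells/100 μL exposed to compounds for 72 h, with cell quantibluo reagent added for the final 2 h and a fluorescence read-out. Viable cells were expressed as % of untreated control after subtracting a media-only blank, giving an IC50. The fold value divides the reference IC50 by the test IC50.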

[10] = Toxicity in human Vgamma9/Vdelta2 T cells at >= 10 uM treated for 72 hrs measured on day 11 post last treatment by flow cytometry; type: cell-based; details: vgamma9/vdelta2 t cell; in short: as §1
[11] = biological target: Butyrophilin subfamily 3 member A1 (Homo sapiens) (UniProt O00481); assay: Binding affinity to recombinant C-terminal His-tagged BTN3A1 intracellular domain (unknown origin) expressed in BL21(DE) at […] by isothermal titration calorimetry
In short: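 Full intracellular domain of BTN3A1 was purified as previously described. Protein was at 43 μM and titrant compound at 300–860 μM. Three independent titrations were run per compound.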

[12] = biological target: Butyrophilin subfamily 3 member A1 (Homo sapiens) (UniProt O00481); assay: Binding affinity to recombinant C-terminal His-tagged BTN3A1 intracellular domain (unknown origin) expressed in BL21(DE) assessed as change in entropy at 688 uM by isothermal titration calorimetry
In short: (§3)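 Purified full BTN3A1 intracellular domain at 43 μM titrated with compound at 300–860 μM by isothermal titration calorimetry. Three independent titrations per compound.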

[13] = biological target: Butyrophilin subfamily 3 member A1 (Homo sapiens) (UniProt O00481); assay: Binding affinity to recombinant C-terminal His-tagged BTN3A1 intracellular domain (unknown origin) expressed in BL21(DE) assessed as change in entropy at 480 uM by isothermal titration calorimetry; in short: as §3
[14] = biological target: Butyrophilin subfamily 3 member A1 (Homo sapiens) (UniProt O00481); assay: Binding affinity to recombinant C-terminal His-tagged BTN3A1 intracellular domain (unknown origin) expressed in BL21(DE) assessed as change in entropy at 240 uM by isothermal titration calorimetry

Chain of Butyrophilin subfamily 3 member A1 (Homo sapiens) (O00481 30-513 limits assumed): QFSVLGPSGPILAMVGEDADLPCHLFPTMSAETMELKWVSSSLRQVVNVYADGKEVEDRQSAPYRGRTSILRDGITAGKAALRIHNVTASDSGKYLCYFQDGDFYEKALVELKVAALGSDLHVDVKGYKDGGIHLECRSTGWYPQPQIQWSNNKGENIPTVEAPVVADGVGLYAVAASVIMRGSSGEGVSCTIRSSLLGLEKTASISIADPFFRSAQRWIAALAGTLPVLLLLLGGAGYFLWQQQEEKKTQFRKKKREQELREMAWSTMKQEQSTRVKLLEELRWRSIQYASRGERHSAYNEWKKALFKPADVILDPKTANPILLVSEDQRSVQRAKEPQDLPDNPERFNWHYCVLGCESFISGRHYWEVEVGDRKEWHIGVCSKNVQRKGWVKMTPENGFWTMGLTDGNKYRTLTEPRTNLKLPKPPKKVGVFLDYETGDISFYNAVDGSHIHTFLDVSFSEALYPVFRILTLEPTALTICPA

Row | SMILES | IC50 at 72 h [1] [µM] | IC50 (K562) [µM] | Activity [5] | Activity [6] | further results
1 | CC(C)=CCCP(=O)(O)CP(=O)(O)O | > 100 | > 100 | – | – | inhibition [2]: Dose-dependent effect; TdeltaS [3]: 6.69 kcal/mol; TdeltaS [4]: -1.1 kcal/mol
2 | C/C(=C\COP(=O)(O)OP(=O)(O)O)CO | 0.5 | > 100 | Active | Active | –
3 | COP(=O)(CC/C=C(\C)CO)CP(=O)(OC)OC (configuration not stated) | > 100 | > 100 | – | – | –
4 | C/C(=C\CCP(=O)(OCOC(=O)C(C)(C)C)OCOC(=O)C(C)(C)C)CO | 0.6 | – | Active | Active | Ratio IC50/EC50 [7]: 110; Ratio EC50 [8]: 0.094
5 | CC(C)=CCCP(=O)(CP(=O)(OCOC(=O)C(C)(C)C)OCOC(=O)C(C)(C)C)OCOC(=O)C(C)(C)C (configuration not stated) | > 100 | 9.7 | – | – | selectivity ratio [9]: > 10
6 | C/C(=C\CCP(=O)(O)O)CO | – | – | – | – | Ratio EC50 [8]: 0.00013
7 | C/C(=C\CCP(=O)(CP(=O)(OCOC(=O)C(C)(C)C)OCOC(=O)C(C)(C)C)OCOC(=O)C(C)(C)C)CO (configuration not stated) | 3.5 | – | Active | Active | selectivity ratio [9]: > 29; Ratio IC50/EC50 [7]: 85; Activity [10]: Toxic; Activity [11]: inactive
8 | C/C(=C\CCP(=O)(O)CP(=O)(O)O)CO | > 100 | > 100 | – | – | TdeltaS [12]: -12.1 kcal/mol; TdeltaS [13]: -13.2 kcal/mol; TdeltaS [14]: -12 kcal/mol
